Data from ChEMBL document CHEMBL4007469, “Design and synthesis of dalbergin analogues and evaluation of anti-osteoporotic activity” (Bioorg Med Chem Lett, 2017).
Activity calls are given as the source filed them. The calls are words filed in the database; no cut-off is given here.

Tests used:
[1] = Induction of osteoblast differentiation in mouse calvarial cells assessed as increase in ALP activity using PNPP as substrate after 48 hrs; assay type: functional, cell-based; conditions: Calvarial cell
[2] = Induction of osteoblast differentiation in mouse calvarial cells assessed as compound concentration required for maximum increase in ALP activity using PNPP as substrate after 48 hrs; assay type: functional, Calvarial cell
[3] = test system: Calvarial cell; test: Induction of mineralization in mouse calvarial cells assessed as calcium nodule formation at Emax incubated for 12 days by alizarin red-S staining based spectrophotometric method; assay type: functional
Outline: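 Primary mouse calvarial osteoblasts treated with or without compound for 12 days, fixed in 4% formaldehyde, stained with alizarin red-S, and the stain extracted and quantified by the acetic acid method.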

Structure (SMILES)	EC50 [1] [nM]	Concentration giving maximal ALP increase [2] [pM]	Activity [3]
C/C=C(\C)C(=O)Oc1cc2c(-c3ccccc3)cc(=O)oc2cc1OC	1.1	1e+06	–
COc1cc2oc(=O)cc(-c3ccccc3)c2cc1OC(=O)Cc1cccs1	7.4	10000	–
CCN1CCN(CCCCCOc2cc3c(-c4ccccc4)cc(=O)oc3cc2OC)CC1	12400	–	–
COc1cc2oc(=O)cc(-c3ccccc3)c2cc1OCCCl	19.4	1	–
COc1cc2oc(=O)cc(-c3ccccc3)c2cc1OC(=O)c1ccc(Br)cc1	0.8	1e+06	–
COc1cc2oc(=O)cc(-c3ccccc3)c2cc1OCCCBr	5.9	100	Active
COc1cc2oc(=O)cc(-c3ccccc3)c2cc1OCCCCCBr	5.7	10000	Active

Continued, in another order:

EC50 [1] [nM]	Structure (SMILES)	Concentration giving maximal ALP increase [2] [pM]	Activity [3]
11.7	COc1cc2oc(=O)cc(-c3ccccc3)c2cc1OCCN1CCOCC1	1	Active
13.6	CCN1CCN(CCOc2cc3c(-c4ccccc4)cc(=O)oc3cc2OC)CC1	1	Active
14.8	COc1cc2oc(=O)cc(-c3ccccc3)c2cc1OCCN1CCN(C)CC1	1	Active
9.42	COc1cc2oc(=O)cc(-c3ccccc3)c2cc1OCCCN1CCN(C)CC1	100	–
7.6	COc1cc2oc(=O)cc(-c3ccccc3)c2cc1OCCCN1CCCCC1	1	Active
27.9	CCN1CCN(CCCOc2cc3c(-c4ccccc4)cc(=O)oc3cc2OC)CC1	10000	–
10.8	COc1cc2oc(=O)cc(-c3ccccc3)c2cc1OCCCCCN1CCCCC1	1	Active
900	COc1cc2oc(=O)cc(-c3ccccc3)c2cc1OCCCCCN1CCOCC1	10000	Active
